Source: PubChem
In the library only some 2.1% were active in any assay of this set; here they are far more common.
Apaf-1 inh: inhibitors of human Apaf-1 apoptosome; reconstituted apoptosome caspase-3 activity, DEVD-Rh110 fluorescence; inhibition, % at 20 µM; 330,000 tested, 0.71% active; AID 489030; active = inhibition of at least 40% at 20 µM;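 note: plate controls were DMSO wells for no effect and DEVD-CHO caspase inhibitor wells for full effect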
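Material: reconstituted apoptosome with Apaf-1, cytochrome c, caspase-9, procaspase-3, dATP; medium: pH 7.5 Hepes buffer with CHAPS, BSA, DTT; also added: cytochrome c and DEVD-Rh110 substrate; timing: 30 min plus 50 min, RT; signal: Rh110 fluorescence intensity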
GSTO1 counter: GSTO1 inhibition, counter-screen for RBBP9 inhibitors; P78417; recombinant GSTO1, activity-based probe fluorescence polarization; inhibition, % at 5.96 µM; 300,000 tested, 1.1% active;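 active = inhibition above the campaign mean inhibition plus 3 SD, cut at about 35% in these data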;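 note: 0% = GSTO1-1 with DMSO and 100% = wells lacking GSTO1-1 enzyme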
PP5 inh: inhibitors of human protein phosphatase 5 (PP5); purified PP5c, OMFP substrate fluorescence; 320,000 tested, 0.18% active; inhibition, % at 6.7 µM; AID 1987;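 active = inhibition above the campaign's mean inhibition across all tested compounds plus 3 SD, cut at about 9.5% in these data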;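 note: 0% = DMSO only and 100% = 100 µM cantharidin control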
TDP2 absorb: TDP2 (human) inhibition, absorbance primary screen; inhibition, % at 12.8 µM; AID 720702; O95551; recombinant TDP2, T5PNP hydrolysis, p-nitrophenol absorbance 415 nm; 370,000 tested, 0.34% active;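 active = inhibition above the mean of all tested compounds plus 3 SD, set per campaign, cut at about 25% in these data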;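 note: 0% = DMSO with enzyme and 100% = buffer with substrate but no TDP2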
Target sequence (O95551 whole entry, looked up): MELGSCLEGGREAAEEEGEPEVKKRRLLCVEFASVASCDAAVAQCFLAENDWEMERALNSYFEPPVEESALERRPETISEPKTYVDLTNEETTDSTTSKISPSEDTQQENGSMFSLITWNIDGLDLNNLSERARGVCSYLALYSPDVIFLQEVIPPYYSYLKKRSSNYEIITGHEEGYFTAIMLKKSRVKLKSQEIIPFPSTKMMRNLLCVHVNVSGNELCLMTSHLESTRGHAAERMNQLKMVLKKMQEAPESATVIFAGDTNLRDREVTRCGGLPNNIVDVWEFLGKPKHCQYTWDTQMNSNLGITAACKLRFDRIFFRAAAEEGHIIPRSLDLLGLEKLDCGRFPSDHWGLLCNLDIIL
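System: recombinant human TDP2 / Amount: 120 nM TDP2 per well / Also added: 5 mM T5PNP chromogenic substrate / Doses: 12.8 µM single point, 1% DMSO / Incubation: 2 h at 37 °C / Detection: p-Nitrophenol epi absorbance / Evaluation: % inhibition relative to enzyme-containing and enzyme-free wells / Repeats: singlicate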
PP1 inh: blocks human PP1-alpha phosphatase, a PP5 counter-screen; purified PP1alpha, OMFP fluorescence; 320,000 tested, 0.9% active; inhibition, % at 6.7 µM; AID 2235;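 active = inhibition above the mean inhibition of all tested compounds plus 3 SD, computed separately for each screening campaign, cut at about 15% in these data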
Target sequence (P62136 whole entry, looked up): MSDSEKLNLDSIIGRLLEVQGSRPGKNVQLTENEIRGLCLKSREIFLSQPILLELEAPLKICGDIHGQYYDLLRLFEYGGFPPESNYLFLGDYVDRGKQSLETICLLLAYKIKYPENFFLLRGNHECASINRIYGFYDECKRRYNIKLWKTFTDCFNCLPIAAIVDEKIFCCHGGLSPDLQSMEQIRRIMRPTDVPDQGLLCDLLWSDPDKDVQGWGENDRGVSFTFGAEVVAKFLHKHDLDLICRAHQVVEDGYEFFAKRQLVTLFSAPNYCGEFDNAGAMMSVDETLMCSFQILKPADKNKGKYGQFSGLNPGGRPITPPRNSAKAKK
Apaf-1 inh conf2: Apaf-1 inhibition, single-dose confirmed; shares compounds with Apaf-1 inh; reconstituted apoptosome, caspase-3 DEVD-Rh110 fluorescence; inhibition, % at 20 µM; 1,800 tested, 25% active; AID 504614;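 active = mean inhibition of at least 40% at 20 µM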;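 note: plate controls were DMSO wells for no effect and DEVD-CHO caspase inhibitor control wells for full effect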
Rh110 interf inh: interferes with Rh110 fluorescence, flagging false Apaf-1 inhibitors | shares compounds with Apaf-1 inh | Rh110 fluorescence interference, quenched caspase reaction | activation (fluorescence interference), % at 20 µM | 1,800 tested, under 10 active;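 active = signal rise of 40% or more at 20 µM, treated as a fluorescence artifact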
Apaf1 inh interf: Apaf-1 inhibitor counter-screen fluorescence artifact. AID 588538. fluorescence interference counterscreen, Apaf-1 assay format. 460 tested, under 10 active. shares compounds with Apaf-1 inh. IC50, µM; call rule not given here
The depositor's hits bear a star; . = no result shown; ! = not active in a repeat.

SMILES | Apaf-1 inh | GSTO1 counter | PP5 inh | TDP2 absorb | PP1 inh | Apaf-1 inh conf2 | Rh110 interf inh | others
C=CCC[C@@H](Cc1ccc(F)cc1)C(=O)OC[C@@H]1CCCN1C(=O)[C@H](CC=C)CC(=O)N[C@H](CO)Cc1ccccc1 | 43* | . | . | -9 | . | 28 | 14
O=c1[nH]c(C2CCN(S(=O)(=O)c3cccc(C(F)(F)F)c3)CC2)nc2c1nnn2Cc1cccc(F)c1 | 22 | 8 | 5 | 1 | 14 | . | .
C[C@@H](CSc1ccc(Br)cc1)CN1CC[C@H](NC(=O)OCc2ccccc2)CCC1=O | 40* | . | . | 0 | . | 16 | 0
CC1=CC(C)(C)N(C(=O)CCl)c2cc(C)ccc21 | -7 | 20 | -1 | -5 | -5 | . | .
O=C(CN1C(=O)NC2(CCCc3ccccc32)C1=O)Nc1cccc(S(=O)(=O)N2CCCCC2)c1 (centres undefined) | -10 | -5 | 4 | 5 | 0 | . | .
CCOc1ccc(-n2c(SCC(=O)Nc3ccc(Oc4ccccc4)cc3)nnc2-c2ccncc2)cc1 | . | . | . | 1 | . | . | .
CCCCCCSc1cc(-c2nc3cnccn3c2NCCCC)ccc1OC | 46* | . | . | . | . | 20 | 17
Nc1c(C(=O)NCC2CCCO2)c2nc3ccccc3nc2n1-c1ccccc1 (centres undefined) | 60* | 3 | 2 | -11 | -1 | 27 | 9
Cc1nnc(N=c2ssnc2Cl)o1 | 50* | . | 2 | 12 | 0 | 57* | 5 | Apaf1 inh interf=>100
COc1ccc(CN2CCC(CNC(=O)NCc3ccccc3)CC2)cc1 | . | . | . | 8 | . | . | .
CCCCCCCNC(=O)C1(CC2CC(c3ccc(Cl)cc3)=NO2)CCNCC1 (centres undefined) | 41* | -3 | 0 | -3 | 4 | 30 | 9
C#CCOCCOCCOCCNc1nc(N2CCN(C(=O)[C@H](CCCCN)n3cc(CN)nn3)CC2)nc(N2CCN(C(=O)[C@H](CCCCN)n3cc(CN)nn3)CC2)n1 | 44* | . | . | 2 | . | -5 | 0
CCN(CC)CCOc1ncnc2c1oc1ccccc12 | 0 | -1 | 0 | -3 | 2 | . | .
Cc1ccc(-c2csc3nc4c5ccccc5c(NCCCN(C)C)nn4c(=O)c23)cc1 | 42* | -12 | 0 | -14 | 5 | 58* | 12 | Apaf1 inh interf=>100
COC(=O)C1=C(C)N(Cc2ccccc2)C(=NCCc2c[nH]c3ccccc23)N[C@H]1c1cccc(F)c1 | 60* | . | . | -14 | . | 21 | 7
COc1cc2c(C#N)c(N3CCCC3)nc(N)c2c(N)n1 | 84* | 4 | 2 | 11 | 0 | 49*! | 11
CCN(CC)C(=O)[C@H]1CC(CC(=O)NC/C=C(\C)CCC=C(C)C)C(=O)N2CCc3c([nH]c4ccc(OC)cc34)[C@]12C (some centres undefined) | 42* | . | . | -4 | . | 24 | 10
O=C(COC(=O)c1ccccc1)NCC1CCCO1 (centres undefined) | 56* | 1 | 3 | 14 | -3 | 5 | 1
CC(=O)NC(=S)Nc1ccc(NC(=S)NC(=O)/C=C/c2ccco2)cc1 | -11 | 6 | 0 | -5 | 5 | . | .
Cn1c(NC(=O)c2ccc(Cl)s2)cc(=O)n(C)c1=O | 66* | 0 | -1 | -13 | 12 | 10 | -3
CCN(CC)CCCN1C(=O)C(=O)/C(=C(/O)c2cc(C)ccc2C)C1c1cccnc1 (centres undefined) | 1 | -1 | 0 | -3 | 3 | . | .
CNc1cnc(-c2ccsc2)cn1 | . | . | . | -8 | . | . | .
CCCc1cc(=O)oc2c3c(c4c(c12)OC(C)(C)C=C4)OC(C)C(C)C3O (centres undefined) | 53* | 0 | 9 | -5 | 5 | 47* | 12 | Apaf1 inh interf=>100
O=[N+]([O-])c1ccc(NCCCO)c(S(=O)(=O)N2CCOCC2)c1 | -17 | 2 | 0 | 4 | -4 | . | .
O=C(NCCc1cccc(F)c1)c1cc2ccccn2n1 | . | . | . | 6 | . | . | .
SMILES | Apaf-1 inh | GSTO1 counter | PP5 inh | TDP2 absorb | PP1 inh | Apaf-1 inh conf2 | Rh110 interf inh | others
CC(C)(N[C@@H](Cc1c[nH]c2ccccc12)C(=O)NCCc1c[nH]c2ccccc12)C(=O)NC1CCCCC1 | . | . | . | -5 | . | . | .
O=C(C1CC(=O)N(c2ccc3c(c2)OCCO3)C1)N1CCN(S(=O)(=O)c2cccc(F)c2)CC1 (centres undefined) | . | . | . | 1 | . | . | .
CCc1ccc2cccc3c2c1N=CN3C | 87* | 19 | 3 | 13 | 4 | 18 | -4
Cc1nc(C(=O)NNC(=O)Nc2ccccc2)cs1 | 57* | -2 | 2 | 1 | 8 | 16 | 12
CCCCCCCNC(=O)C1(CC2CC(c3cccc(Br)c3)=NO2)CCNCC1 (centres undefined) | 46* | 0 | 1 | -3 | 14 | 38 | 8
O=C(/C=C/c1ccc([N+](=O)[O-])cc1)c1ccco1 | -11 | 3 | 3 | -9 | 2 | . | .
COc1ccc(C(=O)N(Cc2ccccc2)c2cccc(C)c2)cc1S(=O)(=O)N1CCOCC1 | 45* | -10 | 0 | -12 | -3 | 35 | 4
CC(C)C(=O)OCCCN1C(=O)CCC12CCC(c1ccccc1)CC2 (centres undefined) | . | . | . | -5 | . | . | .
C=C(C)CSc1nc2sc(C)c(C)c2c(=O)n1C | . | . | . | 1 | . | . | .
O=C(c1cc(-c2ccc(Cl)cc2)nc2ccccc12)N1CCN(c2ncccn2)CC1 | . | . | . | 8 | . | . | .
Oc1ccc(-c2nnc(-c3ccc(O)cc3)nn2)cc1 | 6 | 0 | -1 | -10 | -3 | . | .
Cc1cccc(S(=O)(=O)C(C#N)c2nc3ccccc3nc2N2CCCC2)c1 (centres undefined) | 55* | 4 | -2 | -5 | 0 | 20 | 5
CCOC(=O)[C@]12CCCC=C1N(Cc1ccc(OC)cc1)C(=O)[C@@H]2CC(=O)N1CCSCC1 | . | . | . | -4 | . | . | .
COc1cc2nc(SCc3ccc(F)cc3)n(Cc3cccs3)c(=N)c2cc1OC | 12 | -13 | 5 | -1 | 1 | . | .
Cc1c(C(=O)N(C)CCOc2ccccc2)oc2c(Cl)cccc12 | 45* | . | 4 | -8 | -3 | 38 | 12
C=CC[C@@H](Cc1ccc(F)cc1)C(=O)OC[C@H]1CCCN1C(=O)[C@@H](CC=C)CC(=O)N[C@@H](CO)Cc1ccccc1 | 28 | . | . | -3 | . | . | .
COc1cccc(NC(=O)Cn2c3ccc(OC)cc3c3nc4n(c(=O)c32)CCS4)c1 | 2 | 1 | 2 | 1 | -1 | . | .
Clc1cccc(CSc2nnc(-c3ccccn3)n2Cc2ccco2)c1 | 42* | -8 | 4 | 1 | 7 | 14 | 1
O=C1CCCN1CCCNc1ncnc2sccc12 | -6 | 9 | -5 | -7 | -3 | . | .
